This passage reports selectivity ratio, EC50 and CC50 results from ChEMBL document CHEMBL4715720, “Synthetic strategy and antiviral evaluation of diamide containing heterocycles targeting dengue and yellow fever virus” (Eur J Med Chem, 2016).

Some results are limits rather than exact numbers.

A word on the EC50: it is the concentration giving half of the maximal effect. As a reminder, the CC50 is the concentration giving 50% cytotoxicity.

A short description of data set [1]: Selectivity index, ratio of CC50 for African green monkey Vero-B cells infected with Dengue virus serotype 2 assessed as inhibition of cell growth to EC50 for Dengue Virus serotype 2 infected in Vero-B cells assessed as inhibition of virus-induced cytopathogenic effect incubated for 7 days by methylene blue staining based visual analysis. Format: toxicity. Conditions: read-out: Ratio CC50/EC50. (In general: Protection from cytopathic effect is a common read-out in antiviral testing.)

The nature of data set [2]: Selectivity index, ratio of CC50 for African green monkey Vero-B cells infected with Yellow fever virus assessed as inhibition of cell growth to EC50 for Yellow fever virus infected in Vero-B cells assessed as inhibition of virus-induced cytopathogenic effect incubated for 7 days by methylene blue staining based visual analysis. Format: toxicity. Conditions: read-out: Ratio CC50/EC50.

For another data set, the system named is dengue virus type 2. Put plainly: Antiviral activity against Dengue virus serotype 2 infected in Vero-B cells assessed as inhibition of virus-induced cytopathogenic effect after 7 days by methylene blue staining based visual analysis. In kind it is functional, organism-based. Conditions: 168 h. In short, it runs like this:
(§1)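 Dengue virus serotype 2 was tested in green monkey kidney Vero-B cells from the ECACC line. EC50 is the concentration that inhibits virus-induced CPE by 50%. CC50 is the concentration that inhibits cell growth by 50%. Values were first obtained in μg/mL and then recalculated to μM.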

Data set [3] in a line: Cytotoxicity against African green monkey Vero-B cells infected with Yellow fever virus assessed as inhibition of cell growth after 7 days by methylene blue staining based visual analysis. As to conditions: chlorocebus aethiops, time 7 day. In short, it runs like this:
(§2)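 Yellow fever virus was tested in Vero-B cells of the ATCC CCL-81 line. EC50 is the concentration giving 50% inhibition of virus-induced CPE. CC50 is the concentration giving 50% inhibition of cell growth. The original μg/mL data were converted to μM.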

Data set [4] in a line: Cytotoxicity against African green monkey Vero-B cells infected with Dengue virus serotype 2 assessed as inhibition of cell growth after 7 days by methylene blue staining based visual analysis. Conditions: chlorocebus aethiops, time 7 day. In short, it runs like this: as §1
The subject of the next data set is Yellow fever virus. Put plainly: Antiviral activity against Yellow fever virus infected in Vero-B cells assessed as inhibition of virus-induced cytopathogenic effect after 7 days by methylene blue staining based visual analysis. In kind it is functional, organism-based. Conditions: 168 h. In short, it runs like this: as §2

For the compound `Cc1ccc(NC(=O)c2nccnc2C(=O)Nc2ccc(C)cc2-c2cccs2)cc1`, in data set [1], the selectivity ratio at 168 h was above 235.

With `Cc1ccc(NC(=O)c2nccnc2C(=O)Nc2ccc(F)cc2)c(-c2cccs2)c1`, the selectivity ratio at 168 h in data set [2] came out at 5.

For `O=C(NCc1ccccc1-c1ccsc1)c1ccccc1C(=O)Nc1ccc(F)cc1`, the EC50 in the data set on dengue virus type 2 turned out to be 3 µM; in the data set on Yellow fever virus it was 1.4 µM. The selectivity ratio at 168 h in data set [1] amounted to 17; in data set [2], 53. Besides, the CC50 at 168 h in data set [3] is 75 µM; in data set [4], 50 µM.

As for `Cc1ccc(NC(=O)c2nccnc2C(=O)Nc2ccccc2-c2cc(C)n[nH]2)cc1`, in data set [2], the selectivity ratio at 168 h was above 34.

On to `Cc1ccc(NC(=O)c2nccnc2C(=O)Nc2ccc(C)cc2-c2ccsc2)cc1`, for which the selectivity ratio at 168 h in data set [1] was above 29.

As to `Cc1ccc(NC(=O)c2nccnc2C(=O)Nc2ccc(C)cc2-c2cc(C)n[nH]2)cc1`, the selectivity ratio at 168 h in data set [1] was above 235.

Turning to `Cc1ccc(NC(=O)c2ccccc2C(=O)Nc2ccc(C)cc2-c2ccsc2)cc1`, the selectivity ratio at 168 h in data set [1] came to 41.

Regarding `Cc1ccc(NC(=O)c2ccccc2C(=O)Nc2ccc(F)cc2)c(-c2cc(C)n[nH]2)c1`, the selectivity ratio at 168 h in data set [1] is above 235.
